Reference: ChEMBL document CHEMBL1155278, “3,4-Diaryl-isoxazoles and -imidazoles as potent dual inhibitors of p38alpha mitogen activated protein kinase and casein kinase 1delta” (J Med Chem, 2009)

Columns and labels:
[1] = molecular target: Ribosomal protein S6 kinase beta-1 (Homo sapiens) (UniProt P23443); assay: Inhibition of S6K1 assessed as residual activity at 10 uM by Cherenkov counting relative to control in presence of 20 uM ATP
Procedure, shortened: (§1)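 Single-concentration profiling at 10 μM in a 78-kinase panel. Kinase activity is expressed as a percentage of control assays run without compound.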

[2] = molecular target: Rho-associated protein kinase 2 (Homo sapiens) (UniProt O75116); assay: Inhibition of ROCK2 assessed as residual activity at 10 uM by Cherenkov counting relative to control in presence of 20 uM ATP; procedure, shortened: as §1
Rho-associated protein kinase 2 (Homo sapiens), sequence (O75116 whole entry, looked up): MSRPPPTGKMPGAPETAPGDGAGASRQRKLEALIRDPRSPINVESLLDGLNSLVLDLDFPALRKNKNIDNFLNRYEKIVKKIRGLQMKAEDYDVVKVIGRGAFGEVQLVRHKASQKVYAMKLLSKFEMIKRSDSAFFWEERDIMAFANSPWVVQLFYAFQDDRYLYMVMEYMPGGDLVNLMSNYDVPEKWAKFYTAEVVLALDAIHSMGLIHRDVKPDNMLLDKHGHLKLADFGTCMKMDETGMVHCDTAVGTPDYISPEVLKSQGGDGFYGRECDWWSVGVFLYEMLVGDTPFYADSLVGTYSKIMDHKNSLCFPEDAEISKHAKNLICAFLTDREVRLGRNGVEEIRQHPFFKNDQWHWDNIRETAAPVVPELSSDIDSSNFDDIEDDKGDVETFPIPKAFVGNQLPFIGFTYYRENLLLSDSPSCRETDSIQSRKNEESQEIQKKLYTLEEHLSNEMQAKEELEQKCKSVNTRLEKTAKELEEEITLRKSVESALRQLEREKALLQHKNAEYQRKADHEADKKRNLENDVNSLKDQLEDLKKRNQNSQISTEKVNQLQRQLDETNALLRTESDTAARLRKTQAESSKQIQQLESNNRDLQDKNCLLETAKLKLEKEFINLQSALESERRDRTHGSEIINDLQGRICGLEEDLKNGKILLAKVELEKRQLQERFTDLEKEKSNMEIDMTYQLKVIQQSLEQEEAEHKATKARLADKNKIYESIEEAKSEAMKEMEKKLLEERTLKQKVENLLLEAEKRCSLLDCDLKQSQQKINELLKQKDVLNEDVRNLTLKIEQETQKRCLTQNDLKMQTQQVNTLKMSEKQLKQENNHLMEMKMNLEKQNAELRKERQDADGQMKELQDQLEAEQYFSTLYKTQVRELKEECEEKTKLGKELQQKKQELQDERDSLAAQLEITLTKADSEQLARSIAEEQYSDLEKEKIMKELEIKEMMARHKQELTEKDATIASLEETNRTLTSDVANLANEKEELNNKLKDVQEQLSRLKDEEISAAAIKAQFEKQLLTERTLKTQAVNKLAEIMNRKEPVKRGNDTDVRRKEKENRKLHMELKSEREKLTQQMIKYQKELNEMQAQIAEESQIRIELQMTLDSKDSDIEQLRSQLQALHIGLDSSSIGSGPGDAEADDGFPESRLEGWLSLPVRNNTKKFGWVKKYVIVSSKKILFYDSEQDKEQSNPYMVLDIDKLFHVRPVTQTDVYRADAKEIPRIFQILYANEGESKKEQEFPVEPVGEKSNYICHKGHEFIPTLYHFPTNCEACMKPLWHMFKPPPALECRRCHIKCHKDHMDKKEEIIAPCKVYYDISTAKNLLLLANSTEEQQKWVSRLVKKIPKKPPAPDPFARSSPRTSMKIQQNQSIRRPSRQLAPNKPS

[3] = molecular target: T1, Protein kinase C zeta type (Homo sapiens) (UniProt Q05513); assay: Inhibition of PKCzeta assessed as residual activity at 10 uM by Cherenkov counting relative to control in presence of 5 uM ATP; procedure, shortened: as §1
T1 sequence (whole entry): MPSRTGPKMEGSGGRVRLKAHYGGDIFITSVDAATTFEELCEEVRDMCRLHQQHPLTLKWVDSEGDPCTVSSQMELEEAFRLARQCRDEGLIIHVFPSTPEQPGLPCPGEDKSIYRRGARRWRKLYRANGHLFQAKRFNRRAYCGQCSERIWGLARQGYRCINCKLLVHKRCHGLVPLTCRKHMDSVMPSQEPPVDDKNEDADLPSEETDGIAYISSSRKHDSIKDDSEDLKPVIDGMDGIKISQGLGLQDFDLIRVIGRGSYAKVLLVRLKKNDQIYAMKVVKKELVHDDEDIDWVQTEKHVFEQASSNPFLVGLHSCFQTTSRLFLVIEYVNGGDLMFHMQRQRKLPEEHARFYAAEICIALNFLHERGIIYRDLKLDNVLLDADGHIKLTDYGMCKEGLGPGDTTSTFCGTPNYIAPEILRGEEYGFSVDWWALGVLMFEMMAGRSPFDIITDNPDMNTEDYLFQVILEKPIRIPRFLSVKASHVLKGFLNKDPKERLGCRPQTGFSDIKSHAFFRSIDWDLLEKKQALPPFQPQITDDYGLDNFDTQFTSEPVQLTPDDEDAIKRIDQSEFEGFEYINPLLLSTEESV

[4] = molecular target: Ribosomal protein S6 kinase alpha-5 (Homo sapiens) (UniProt O75582); assay: Inhibition of MSK1 assessed as residual activity at 10 uM by Cherenkov counting relative to control in presence of 20 uM ATP
Ribosomal protein S6 kinase alpha-5 (Homo sapiens), sequence (O75582 whole entry, looked up): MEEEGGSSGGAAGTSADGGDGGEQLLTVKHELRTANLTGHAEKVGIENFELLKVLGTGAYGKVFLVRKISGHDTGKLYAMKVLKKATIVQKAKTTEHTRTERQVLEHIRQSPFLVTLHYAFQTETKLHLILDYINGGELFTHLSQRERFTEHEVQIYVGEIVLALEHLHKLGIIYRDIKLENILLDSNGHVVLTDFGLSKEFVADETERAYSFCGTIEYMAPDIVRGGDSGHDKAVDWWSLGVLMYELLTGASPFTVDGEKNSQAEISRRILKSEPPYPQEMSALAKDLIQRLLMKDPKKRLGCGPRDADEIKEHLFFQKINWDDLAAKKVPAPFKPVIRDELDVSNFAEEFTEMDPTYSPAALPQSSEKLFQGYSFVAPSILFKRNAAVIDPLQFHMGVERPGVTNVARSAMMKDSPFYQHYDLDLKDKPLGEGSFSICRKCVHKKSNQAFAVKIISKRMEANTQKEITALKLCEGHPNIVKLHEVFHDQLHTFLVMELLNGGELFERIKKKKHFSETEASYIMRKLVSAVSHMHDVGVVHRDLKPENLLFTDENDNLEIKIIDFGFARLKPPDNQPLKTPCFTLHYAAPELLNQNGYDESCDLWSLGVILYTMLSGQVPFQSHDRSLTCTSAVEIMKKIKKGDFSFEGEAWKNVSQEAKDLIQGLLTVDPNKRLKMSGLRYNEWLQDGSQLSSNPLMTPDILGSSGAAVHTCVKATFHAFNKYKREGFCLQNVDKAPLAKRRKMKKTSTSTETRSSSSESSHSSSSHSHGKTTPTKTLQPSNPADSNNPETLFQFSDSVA

[5] = molecular target: Calcium/calmodulin-dependent protein kinase kinase 2 (Homo sapiens) (UniProt Q96RR4); assay: Inhibition of CAMKKbeta assessed as residual activity at 10 uM by Cherenkov counting relative to control
Calcium/calmodulin-dependent protein kinase kinase 2 (Homo sapiens), sequence (Q96RR4 2-588 limits assumed): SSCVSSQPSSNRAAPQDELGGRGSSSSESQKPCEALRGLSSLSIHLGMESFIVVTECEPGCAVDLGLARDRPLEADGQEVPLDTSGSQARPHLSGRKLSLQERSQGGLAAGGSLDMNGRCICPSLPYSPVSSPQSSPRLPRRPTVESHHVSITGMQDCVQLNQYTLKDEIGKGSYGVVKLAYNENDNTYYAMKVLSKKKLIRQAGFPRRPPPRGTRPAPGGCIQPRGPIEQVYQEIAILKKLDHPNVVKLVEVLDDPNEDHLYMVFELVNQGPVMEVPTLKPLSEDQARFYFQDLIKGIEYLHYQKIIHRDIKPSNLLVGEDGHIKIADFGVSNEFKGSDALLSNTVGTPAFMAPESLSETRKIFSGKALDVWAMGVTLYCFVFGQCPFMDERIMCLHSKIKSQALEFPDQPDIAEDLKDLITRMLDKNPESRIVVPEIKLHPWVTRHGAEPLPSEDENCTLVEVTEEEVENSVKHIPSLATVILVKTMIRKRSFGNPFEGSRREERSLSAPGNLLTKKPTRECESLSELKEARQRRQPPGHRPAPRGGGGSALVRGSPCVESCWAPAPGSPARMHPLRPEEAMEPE
Procedure, shortened: (§2)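 Single-point profiling at 10 µM in a panel of 78 protein kinases. Kinase activity is expressed as a percentage relative to control assays without compound.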

[6] = molecular target: Serine/threonine-protein kinase Chk2 (Homo sapiens) (UniProt O96017); assay: Inhibition of CHK2 assessed as residual activity at 10 uM by Cherenkov counting relative to control in presence of 20 uM ATP; procedure, shortened: as §2
Serine/threonine-protein kinase Chk2 (Homo sapiens), sequence (O96017 whole entry): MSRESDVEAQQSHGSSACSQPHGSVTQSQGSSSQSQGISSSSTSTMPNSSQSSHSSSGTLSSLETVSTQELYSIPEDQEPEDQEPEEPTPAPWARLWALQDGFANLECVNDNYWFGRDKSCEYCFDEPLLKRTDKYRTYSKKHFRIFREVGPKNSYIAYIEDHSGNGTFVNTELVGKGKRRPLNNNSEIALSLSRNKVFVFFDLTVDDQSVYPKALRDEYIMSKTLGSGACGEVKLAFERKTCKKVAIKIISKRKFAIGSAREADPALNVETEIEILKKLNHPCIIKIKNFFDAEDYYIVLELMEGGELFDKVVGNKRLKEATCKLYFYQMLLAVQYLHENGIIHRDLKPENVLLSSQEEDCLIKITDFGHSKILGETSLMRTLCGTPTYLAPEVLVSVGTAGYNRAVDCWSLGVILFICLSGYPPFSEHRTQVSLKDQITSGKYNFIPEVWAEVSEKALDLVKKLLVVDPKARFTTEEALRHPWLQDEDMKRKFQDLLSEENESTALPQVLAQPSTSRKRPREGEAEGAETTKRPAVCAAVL

[7] = molecular target: Serine/threonine-protein kinase PLK1 (Homo sapiens) (UniProt P53350); assay: Inhibition of PLK1 assessed as residual activity at 10 uM by Cherenkov counting relative to control in presence of 5 uM ATP; procedure, shortened: as §1
[8] = molecular target: Maternal embryonic leucine zipper kinase (Homo sapiens) (UniProt Q14680); assay: Inhibition of MELK assessed as residual activity at 10 uM by Cherenkov counting relative to control in presence of 50 uM ATP
[9] = molecular target: Serine/threonine-protein kinase pim-1 (Homo sapiens) (UniProt P11309); assay: Inhibition of PIM1 assessed as residual activity at 10 uM by Cherenkov counting relative to control in presence of 20 uM ATP
Serine/threonine-protein kinase pim-1 (Homo sapiens), sequence (P11309 whole entry, looked up): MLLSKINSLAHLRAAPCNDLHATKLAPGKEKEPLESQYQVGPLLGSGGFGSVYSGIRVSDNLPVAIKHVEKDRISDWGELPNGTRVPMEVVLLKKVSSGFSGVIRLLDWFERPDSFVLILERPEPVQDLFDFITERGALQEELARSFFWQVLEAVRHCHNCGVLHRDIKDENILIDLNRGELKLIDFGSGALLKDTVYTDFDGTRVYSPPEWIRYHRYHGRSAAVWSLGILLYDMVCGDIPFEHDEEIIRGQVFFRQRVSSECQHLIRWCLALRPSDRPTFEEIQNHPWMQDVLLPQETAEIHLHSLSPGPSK

[10] = molecular target: Serine/threonine-protein kinase PAK 5 (Homo sapiens) (UniProt Q9P286); assay: Inhibition of PAK5 assessed as residual activity at 10 uM by Cherenkov counting relative to control in presence of 20 uM ATP
[11] = molecular target: Ribosomal protein S6 kinase alpha-1 (Homo sapiens) (UniProt Q15418); assay: Inhibition of RSK1 assessed as residual activity at 10 uM by Cherenkov counting relative to control; procedure, shortened: as §1
[12] = molecular target: Tyrosine-protein kinase BTK (Homo sapiens) (UniProt Q06187); assay: Inhibition of BTK assessed as residual activity at 0.1 uM by Cherenkov counting relative to control in presence of 50 uM ATP
Procedure, shortened: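 Single-concentration screen at 0.1 µM across a panel of 76 protein kinases. Each kinase was run at an ATP concentration approximating its ATP Km. Results are % mean residual activity versus control assays without compound (n = 3 ± SD).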

[13] = molecular target: Mitogen-activated protein kinase 14 (Homo sapiens, UniProt Q16539); assay: Inhibition of p38alpha by Cherenkov counting
Mitogen-activated protein kinase 14, sequence (Q16539 whole entry): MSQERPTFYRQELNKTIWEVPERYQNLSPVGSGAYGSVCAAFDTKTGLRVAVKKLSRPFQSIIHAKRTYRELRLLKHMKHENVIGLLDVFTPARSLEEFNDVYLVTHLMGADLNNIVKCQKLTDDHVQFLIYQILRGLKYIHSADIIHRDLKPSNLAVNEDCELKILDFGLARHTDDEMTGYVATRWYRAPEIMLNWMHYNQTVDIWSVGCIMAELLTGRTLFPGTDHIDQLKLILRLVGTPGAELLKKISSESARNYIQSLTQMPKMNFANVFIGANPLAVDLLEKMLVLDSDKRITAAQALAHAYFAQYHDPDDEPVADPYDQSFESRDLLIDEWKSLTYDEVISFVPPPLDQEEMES

[14] = molecular target: RAC-alpha serine/threonine-protein kinase (Homo sapiens) (UniProt P31749); assay: Inhibition of PKBalpha assessed as residual activity at 0.1 uM by Cherenkov counting relative to control in presence of 5 uM ATP
RAC-alpha serine/threonine-protein kinase (Homo sapiens), sequence (P31749 whole entry): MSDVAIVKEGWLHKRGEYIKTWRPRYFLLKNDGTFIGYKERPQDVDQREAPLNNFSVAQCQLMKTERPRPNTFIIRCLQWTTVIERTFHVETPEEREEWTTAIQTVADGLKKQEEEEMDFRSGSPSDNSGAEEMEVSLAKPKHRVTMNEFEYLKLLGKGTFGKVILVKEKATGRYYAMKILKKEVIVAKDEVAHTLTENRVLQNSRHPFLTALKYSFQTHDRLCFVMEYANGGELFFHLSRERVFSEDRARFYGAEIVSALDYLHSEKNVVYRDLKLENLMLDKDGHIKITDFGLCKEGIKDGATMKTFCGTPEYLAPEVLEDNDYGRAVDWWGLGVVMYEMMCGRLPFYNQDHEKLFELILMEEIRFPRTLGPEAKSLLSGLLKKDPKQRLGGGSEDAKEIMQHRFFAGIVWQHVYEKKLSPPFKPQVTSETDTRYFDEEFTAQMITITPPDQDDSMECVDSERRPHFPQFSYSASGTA
Procedure, shortened: (§3)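 Single-concentration screen at 0.1 μM in a 76-kinase panel. ATP for each kinase was set near its Km for ATP. Residual activity is given as a percentage of control assays without compound, mean of n = 3 ± SD.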

[15] = molecular target: Ribosomal protein S6 kinase alpha-5 (Homo sapiens) (UniProt O75582); assay: Inhibition of MSK1 assessed as residual activity at 0.1 uM by Cherenkov counting relative to control in presence of 20 uM ATP
Procedure, shortened: (§4)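 Single-concentration selectivity screen at 0.1 μM against a panel of 76 protein kinases. Each kinase was run at an ATP level approximating its Km for ATP. Output is mean residual activity as % of the control assay without compound, n = 3 ± SD.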

[16] = molecular target: T2, MAP kinase-activated protein kinase 5 (Homo sapiens) (UniProt Q8IW41); assay: Inhibition of PRAK assessed as residual activity at 0.1 uM by Cherenkov counting relative to control in presence of 20 uM ATP; procedure, shortened: as §3
T2 sequence (whole entry): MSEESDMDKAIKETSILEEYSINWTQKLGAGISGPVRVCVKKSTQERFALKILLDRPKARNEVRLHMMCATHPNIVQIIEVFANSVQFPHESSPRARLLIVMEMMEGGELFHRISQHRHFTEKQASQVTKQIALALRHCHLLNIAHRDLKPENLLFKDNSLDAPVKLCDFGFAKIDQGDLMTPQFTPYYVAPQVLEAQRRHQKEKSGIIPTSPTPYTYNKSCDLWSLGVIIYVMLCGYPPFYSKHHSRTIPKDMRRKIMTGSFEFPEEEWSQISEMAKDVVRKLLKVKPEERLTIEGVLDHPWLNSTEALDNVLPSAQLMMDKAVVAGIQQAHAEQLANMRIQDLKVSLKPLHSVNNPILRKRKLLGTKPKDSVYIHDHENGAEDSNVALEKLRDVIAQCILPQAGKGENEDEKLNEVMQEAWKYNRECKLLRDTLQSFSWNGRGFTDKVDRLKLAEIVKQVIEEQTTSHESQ

[17] = molecular target: Myosin light chain kinase, smooth muscle (Homo sapiens) (UniProt Q15746); assay: Inhibition of smooth muscle MLCK assessed as residual activity at 0.1 uM by Cherenkov counting relative to control in presence of 50 uM ATP; procedure, shortened: as §3
[18] = Inhibition of PHK assessed as residual activity at 0.1 uM by Cherenkov counting relative to control; procedure, shortened: as §4

Ribosomal protein S6 kinase beta-1 (Homo sapiens), sequence (P23443 whole entry, looked up): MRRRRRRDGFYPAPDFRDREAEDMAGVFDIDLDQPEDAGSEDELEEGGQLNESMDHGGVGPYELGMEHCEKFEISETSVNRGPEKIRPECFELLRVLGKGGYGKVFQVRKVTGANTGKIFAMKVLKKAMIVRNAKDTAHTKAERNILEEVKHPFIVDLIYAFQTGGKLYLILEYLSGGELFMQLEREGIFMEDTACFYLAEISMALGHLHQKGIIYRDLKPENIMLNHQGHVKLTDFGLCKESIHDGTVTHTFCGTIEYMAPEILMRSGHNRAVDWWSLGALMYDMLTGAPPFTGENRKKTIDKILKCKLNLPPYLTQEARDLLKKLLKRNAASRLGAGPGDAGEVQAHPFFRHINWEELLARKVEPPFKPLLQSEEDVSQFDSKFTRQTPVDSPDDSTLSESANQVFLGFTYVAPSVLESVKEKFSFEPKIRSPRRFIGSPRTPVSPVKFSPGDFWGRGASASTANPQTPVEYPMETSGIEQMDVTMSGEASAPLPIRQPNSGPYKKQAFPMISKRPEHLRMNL

Compound CC(C)c1onc(-c2ccc(F)cc2)c1-c1ccncc1 has an Activity [1] of 89%, an Activity [2] of 76% and an Activity [3] of 81%. For the same compound, the Activity [4] was 95%, the Activity [5] was 99% and the Activity [6] was 104%. It also gave an Activity [7] of 104%, an Activity [8] of 78% and an Activity [9] of 100%. It also gave an Activity [10] of 98% and an Activity [11] of 79%.
COc1ccc(/C=C/C(=O)Nc2cc(-c3[nH]c([S+](C)[O-])nc3-c3ccc(F)cc3)ccn2)c(OC)c1 (stereo unspecified) showed an Activity [12] of 105%, an IC50 [13] of 41 nM and an Activity [14] of 105%. It also gave an Activity [15] of 97%, an Activity [16] of 101% and an Activity [17] of 93%. For the same compound, the Activity [18] was 102%.
In the case of COc1ccc(/C=C/C(=O)Nc2cc(-c3[nH]c(SC)nc3-c3ccc(F)cc3)ccn2)c(OC)c1, the Activity [12] is reported as 92%, the IC50 [13] is reported as 19 nM and the Activity [14] is reported as 105%. For the same compound, the Activity [15] was 84%, the Activity [16] was 83% and the Activity [17] was 82%. It also gave an Activity [18] of 99%.
CC(C)c1noc(-c2ccc(F)cc2)c1-c1ccncc1 gave an Activity [1] of 98%, an Activity [2] of 77% and an Activity [3] of 91%. For the same compound, the Activity [4] was 113%, the Activity [5] was 97% and the Activity [6] was 109%. For the same compound, the Activity [7] was 93%, the Activity [8] was 108% and the Activity [9] was 89%. For the same compound, the Activity [10] was 94% and the Activity [11] was 83%.
